Experimental data reported in PubChem BioAssay.
The source made the active and inactive calls.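 How the source made its calls, unless noted: active means visual image review flags a hit and inhibition of aggregation exceeds 20%; inconclusive means visual hit but inhibition at or below 20%; inactive means no hit on visual image review.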

Key:
[1] = inhibitors of TNFa-induced NFkB p65 translocation, primary screen, imaging, HUVEC, MLSMR starter and 10KST1 sets (AID 438;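 active means inhibition above 20% together with a positive visual image hit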;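 further: compound added about 3h40 before a 20 min TNFalpha stimulation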;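 on inhibition: signal is the nuclear over cytoplasmic p65 intensity ratio per well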); conditions: HUVEC TNFa-induced p65 nuclear translocation; cell count: measured here: nuclei count (cytotoxicity indicator), at 2.08 µM; inhibition: at 2 µM, stronger effect = higher value, 0% TNFa-plus-vehicle, 100% no-TNFa wells
[2] = reduction of polyQ htt aggregates in cells – imaging, exon1htt(103Q)mCFP cells, high-content imaging, primary screen (AID 483); conditions: exon1htt(103Q)mCFP cell line, aggregate imaging, at 2 µM; inhibition of aggregation: stronger effect = higher value; nuclei count: measured here: cell count, toxicity;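 further: compound exposure lasted 3 days before fixation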;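 on nuclei count: percent of the per-plate median nuclei count of sample wells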
[3] = endothelial E-selectin expression blockers – imaging, HUVEC, immunofluorescence, MLSMR starter and 10KST1 sets, primary screen (AID 487;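 active means visually confirmed hit in the image check and inhibition above 20%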;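 on inhibition: signal is fraction of cell area covered by stained E-selectin grains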;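 on nuclei count: 100% = median nuclei count of all wells on the same plate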); conditions: HUVEC TNFalpha-induced E-selectin immunofluorescence imaging, at 2 µM; inhibition: stronger effect = higher value; nuclei count: measured here: cell number, toxicity
[4] = target: Voltage-gated potassium channel subunit beta-2 (Rattus norvegicus) (UniProt P62483); assay: inhibitors of rat Kvbeta2 reductase activity – biochemical, NADPH fluorescence, primary screen (AID 622;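 active means fluorescence slope higher than the sample average by over 3 SD, cut at about -0.22 in these data, passing the limit was not always enough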;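 further: slope of raw intensity against log time taken from 70 to 1610 s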); conditions: recombinant KvBeta, 4-cyanobenzaldehyde reduction, at 10 µM, stronger effect = higher value
[5] = target: Voltage-gated potassium channel subunit beta-2 (Rattus norvegicus) (UniProt P62483); assay: enhancers of rat Kvbeta2 NADPH turnover – biochemical, NADPH fluorescence, primary screen (AID 623;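 active means NADPH fluorescence slope more negative than the mean of all samples by about 3 SD, 99.7% confidence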;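 further: fluorescence intensity change per second fitted from 20 to 320 s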); conditions: Recombinant KvBeta, NADPH fluorescence decrease slope, 10 min; at 10 µM; stronger effect = lower value
[6] = target: Muscarinic acetylcholine receptor M4 (Homo sapiens) (UniProt P08173); assay: M4-linked GIRK flux change, two-sided – cell-based, HEK293 M4/GIRK, thallium flux, BTC-AM, M4 allosteric agonist project, primary screen (AID 625;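 active means fluorescence slope after compound addition differing from the mean of all tested samples at 99.7% confidence, mostly higher but some lower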;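 further: thallium influx through GIRK channels coupled to M4 in HEK293 cells with BTC-AM dye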); conditions: at 10 µM, actives lie on both sides
Outline: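 Assay system: HEK293 cells with M4 receptor and GIRK channels / Controls: carbachol and DMSO controls / Schedule: 1 h dye loading, 2 min kinetic read / Technique: kinetic fluorescence with BTC-AM dye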

[7] = blockers of RIG-like receptor reporter activation – cell-based, Sendai virus stimulus, luciferase, 10K MLSCN set, TLR/RLR signaling modifier project, primary screen (AID 602276;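 active means inhibition at or above 50% at 10 µM; inactive means inhibition below 50%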;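 further: firefly luciferase from ISG56 promoter only with Renilla not read in this screen; 0% = Sendai virus plus DMSO and 100% = medium plus DMSO without virus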); conditions: HEK293 RL24 IRF3 luciferase reporter, at 10 µM, stronger effect = higher value
[8] = TLR3 IRF3 reporter activation blockers – cell-based, poly I:C stimulus, luciferase, 10K MLSCN set, primary screen (AID 602277;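 active means inhibition of the reporter signal at or above 50%; inactive means inhibition below 50%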); conditions: HEK293-TLR3 RL24 IRF3 luciferase reporter, at 10 µM, stronger effect = higher value

Voltage-gated potassium channel subunit beta-2 (Rattus norvegicus), sequence (P62483 whole entry, looked up): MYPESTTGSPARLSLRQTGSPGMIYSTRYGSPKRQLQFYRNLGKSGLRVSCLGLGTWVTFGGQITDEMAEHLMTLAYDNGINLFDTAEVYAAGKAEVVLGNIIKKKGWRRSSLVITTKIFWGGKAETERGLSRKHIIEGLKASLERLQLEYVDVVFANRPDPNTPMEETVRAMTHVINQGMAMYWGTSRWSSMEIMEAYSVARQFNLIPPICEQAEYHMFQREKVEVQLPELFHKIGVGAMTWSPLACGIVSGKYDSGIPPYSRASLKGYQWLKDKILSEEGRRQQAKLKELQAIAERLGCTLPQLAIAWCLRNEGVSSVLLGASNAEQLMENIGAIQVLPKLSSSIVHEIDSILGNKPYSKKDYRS
Muscarinic acetylcholine receptor M4 (Homo sapiens), sequence (P08173 whole entry, looked up): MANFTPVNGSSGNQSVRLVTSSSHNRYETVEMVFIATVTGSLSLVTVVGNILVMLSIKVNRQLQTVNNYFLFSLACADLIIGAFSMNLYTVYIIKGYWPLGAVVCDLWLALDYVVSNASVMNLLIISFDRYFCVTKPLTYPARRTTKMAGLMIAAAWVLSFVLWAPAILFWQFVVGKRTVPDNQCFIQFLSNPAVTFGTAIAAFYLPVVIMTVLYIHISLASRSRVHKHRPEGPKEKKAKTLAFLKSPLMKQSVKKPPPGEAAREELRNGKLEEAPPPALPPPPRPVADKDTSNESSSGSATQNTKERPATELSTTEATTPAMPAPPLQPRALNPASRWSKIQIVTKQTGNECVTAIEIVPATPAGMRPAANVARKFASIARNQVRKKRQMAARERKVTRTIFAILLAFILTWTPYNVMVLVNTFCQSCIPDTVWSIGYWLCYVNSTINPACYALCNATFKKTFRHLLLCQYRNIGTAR

| SMILES | cell count [1] | inhibition [1] | inhibition of aggregation [2] | nuclei count [2] | inhibition [3] | nuclei count [3] | fluorescence slope [4] | NADPH fluorescence slope [5] | fluorescence slope [6] | inhibition [7] | inhibition [8] |
| --- | --- | --- | --- | --- | --- | --- | --- | --- | --- | --- | --- |
| COc1ccc(-n2nnnc2-c2cccc(OC)c2)cc1 | 573 | -45.9% (inactive) | -61.4% (inactive) | 2.6% | -101% (inactive) | 105% | -0.252 (inactive) | -3.1e-05 (inactive) | 0.00701 (inactive) | 34.8% (inactive) | 47.8% (inactive) |
| CCC(C)(C)NC(=O)C(OC(=O)c1ccco1)c1ccccc1OC (stereo not given) | 610 | -6.2% (inactive) | 11% (inactive) | 87.5% | -4.1% (inactive) | 107% | -0.248 (inactive) | 3.7e-06 (inactive) | 0.00739 (inactive) | 0.26% (inactive) | 8.58% (inactive) |
| CC12CN3CC(C)(CN(C1)C3c1ccc(Br)cc1)C2 (stereo not given) | 565 | -1.2% (inactive) | 5.1% (inactive) | 97.5% | -50.4% (inactive) | 96.1% | -0.607 (inactive) | -4.3e-05 (inactive) | 0.00246 (inactive) | 13.8% (inactive) | 13.4% (inactive) |
| CCOc1ccc2nc(SCC#N)c(C#N)cc2c1 | 430 | 3.1% (inactive) | -3.9% (inactive) | 14.5% | 9.9% (inactive) | 114% | -0.561 (inactive) | -1.4e-05 (inactive) | 0.00501 (inactive) | -56.3% (inactive) | -93.9% (inactive) |
| CCN(CC)S(=O)(=O)c1ccc2c(c1)c(=O)c(C(=O)NCCOC)cn2C | 203 | 6.9% (inactive) | 2.8% (inactive) | 100% | -24.6% (inactive) | 112% | -0.231 (inactive) | -3.4e-05 (inactive) | 0.00464 (inactive) | 19.3% (inactive) | 15.8% (inactive) |
| CCN(Cc1nc2cc(OC)c(OC)cc2c(=O)[nH]1)C(=O)c1ccc(S(=O)(=O)N(C)C)cc1 | 311 | 11.1% (inactive) | -0.9% (inactive) | 119% | 14.8% (inactive) | 89.6% | -0.399 (inactive) | -0.000108 (inactive) | 0.00948 (inactive) | 13.8% (inactive) | 28.7% (inactive) |
| Cc1c(C(=O)NCc2ccccn2)oc2ccccc12 | 328 | -4.1% (inactive) | -3.8% (inactive) | 86% | 44.5% (inactive) | 49.4% | -0.514 (inactive) | 8.6e-06 (inactive) | 0.00478 (inactive) | -29.5% (inactive) | -79.6% (inactive) |
| Cc1ccc(NC(=O)Cn2cccc2)cc1Cl | 655 | -12.9% (inactive) | 7% (inactive) | 115% | -4.1% (inactive) | 103% | -0.324 (inactive) | -5.7e-05 (inactive) | 0.00925 (inactive) | 8.59% (inactive) | -12.8% (inactive) |
| O=C(CSc1nnc(-c2cccnc2)o1)OC1CCCCC1 | 695 | -3.9% (inactive) | 22.6% (inactive) | 95.8% | -54.6% (inactive) | 126% | -0.517 (inactive) | 3.9e-05 (inactive) | 0.0051 (inactive) | 15.3% (inactive) | 16.2% (inactive) |
| CCOC(=O)N1CCN(C(=O)c2ccc3nc4cc(Cl)ccc4c(=O)n3c2)CC1 | 726 | -8.8% (inactive) | -19.4% (inactive) | 118% | 17.6% (inactive) | 118% | -0.0121 (inactive) | 2.7e-06 (inactive) | 0.00404 (inactive) | 6.58% (inactive) | 6.7% (inactive) |
| COCCNc1nc(C(C)(C)C)nc2c1nnn2Cc1ccccc1Cl | 419 | 15.8% (inactive) | 1% (inactive) | 106% | 14.6% (inactive) | 111% | -0.462 (inactive) | -1.9e-06 (inactive) | 0.00616 (inactive) | -0.805% (inactive) | 56% (active) |
| CCSC1=NCN(CCCC(=O)O)CN1 | 645 | 10.1% (inactive) | 5.8% (inactive) | 106% | -81.7% (inactive) | 125% | -0.558 (inactive) | -4e-05 (inactive) | 0.00489 (inactive) | 12.3% (inactive) | 10.3% (inactive) |
| Cc1csc2nc(CSc3nc4ccccc4o3)c(Br)n12 | 573 | -14.8% (inactive) | -9.5% (inactive) | 98.3% | -1.4% (inactive) | 125% | -0.536 (inactive) | 0.000171 (inactive) | 0.00576 (inactive) | -40% (inactive) | -122% (inactive) |
| COc1cccc(C(c2nnnn2Cc2ccccc2)N2CCN(C(=O)c3ccco3)CC2)c1OC (stereo not given) | 414 | 4.3% (inactive) | 5% (inactive) | 69.9% | -195% (inactive) | 161% | -0.473 (inactive) | -2e-05 (inactive) | 0.00486 (inactive) | 8.65% (inactive) | 11.2% (inactive) |
| O=C(COc1nnc2ccccn12)N1CCN(S(=O)(=O)c2ccccc2)CC1 | 691 | -3.3% (inactive) | -29.7% (inactive) | 95.4% | -18.1% (inactive) | 122% | -0.405 (inactive) | -9.3e-05 (inactive) | 0.00653 (inactive) | -12.4% (inactive) | 98.8% (active) |
